Rows were chosen to be rich in hits. Some 1.9% of all compounds tested hit in one or more screens of this group.
Rin1 Abl inh: inhibitors of human Rin1-Abl protein interaction; actives 0.4% (n = 360,000); AID 588664; inhibition, % at 7.35 µM; TR-FRET Rin1/Abl binding, biochemical; in the data active = inhibition above about 5%, passing the limit was not always enough
NadD block: blocks S. aureus nicotinate mononucleotide adenylyltransferase; actives 0.78% (n = 360,000); purified NadD enzyme, colorimetric absorbance read-out; inhibition, % at 20 µM; in the data active = inhibition above about 26%
Rpn11 inh: Rpn11 (human) deubiquitinase inhibition. human 26S proteasome, Ub4-pepOG fluorescence polarization; 20S core pre-blocked with epoxomicin. inhibition, % at 20 µM. actives 0.59% (n = 360,000);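 active = inhibition at 20 µM, scaled to each plate's controls, above about 33%, limit read from the data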
ABHD5-PLIN5 inh: inhibitors of human ABHD5-perilipin-5 interaction; Q00G26+Q8WTS1; Split G. princeps luciferase complementation, luminescence, 4 h; inhibition, % at 4 µM; actives 0.78% (n = 360,000); AID 602281;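 active = inhibition above the mean inhibition across every tested compound plus 3 SD, cut at about 22% in these data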;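 also: 0% = DMSO only wells and the 100% control is not disclosed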
XiGFP reactiv: reactivates the inactive X chromosome in mouse fibroblasts; XiGFP mouse fibroblasts, % GFP-positive cells imaging, 3 d; cells co-treated with 5-aza-dC sensitizer; scaled so ellipticine positive control = 100%; activation, % at 7.58 µM; actives 0.055% (n = 360,000); AID 743238;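 active = mean normalized replicate activation at least 10% and every replicate at or above 10%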;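 also: 0% = median of on-plate neutral control wells and 100% = ellipticine 6 µM median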
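material = 68-5-11 XiGFP fibroblast line | medium = DMEM plus 5-aza-dC sensitizer | schedule = 3 days compound exposure | benchmarks = positive control ellipticine, 6 µM final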
Rpn11 inh conf: Rpn11 inhibition confirmation, single concentration. shares compounds with Rpn11 inh. purified human 26S proteasome, Ub4-pepOG fluorescence polarization; proteasome pretreated with epoxomicin. inhibition, % at 20 µM. actives 29% (n = 1,900)
MMP-2 counter: blocks human MMP-2, flagging nonselective RPN11 hits. shares compounds with Rpn11 inh. recombinant MMP-2, FRET peptide cleavage fluorescence. inhibition, % at 20 µM. actives 4% (n = 1,900);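 also: human MMP-2 activated beforehand with APMA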
Thrombin FP: thrombin (bovine) inhibition counter-screen; inhibition, % at 20 µM; bovine thrombin cleavage of Ub4-pepOG, fluorescence polarization; actives 13% (n = 1,900); shares compounds with Rpn11 inh;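 active = mean inhibition at least 40% at 20 µM, or signal 3 deviations below plate average, so some actives read negative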;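 also: plate controls were thrombin with DMSO for no effect and buffer wells lacking thrombin for full effect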
Target sequence (P00735 whole entry, looked up): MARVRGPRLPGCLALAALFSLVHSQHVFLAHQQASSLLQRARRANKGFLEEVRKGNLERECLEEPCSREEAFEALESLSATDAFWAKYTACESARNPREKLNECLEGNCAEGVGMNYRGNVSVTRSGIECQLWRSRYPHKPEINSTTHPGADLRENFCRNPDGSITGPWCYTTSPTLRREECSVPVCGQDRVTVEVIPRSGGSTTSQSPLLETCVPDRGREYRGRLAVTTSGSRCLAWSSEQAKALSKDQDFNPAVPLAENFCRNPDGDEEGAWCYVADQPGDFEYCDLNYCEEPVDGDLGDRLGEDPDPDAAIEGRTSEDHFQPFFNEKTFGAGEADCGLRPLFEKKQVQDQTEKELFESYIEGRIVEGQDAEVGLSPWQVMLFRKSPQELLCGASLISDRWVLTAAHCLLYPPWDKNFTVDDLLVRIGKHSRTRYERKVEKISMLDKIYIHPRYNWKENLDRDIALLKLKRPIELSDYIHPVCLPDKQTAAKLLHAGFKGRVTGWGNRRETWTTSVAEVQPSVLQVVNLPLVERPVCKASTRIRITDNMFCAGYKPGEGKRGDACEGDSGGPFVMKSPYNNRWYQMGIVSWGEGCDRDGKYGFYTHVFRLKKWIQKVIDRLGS
An asterisk follows results filed as active. Rule as the data show it, unless noted: active = inhibition above about 40%; inactive = the rest.

For CC1(c2nnc(-c3ccc(Cl)cc3)o2)CC(c2ccncc2)=NO1 (stereo not drawn) the results were Rin1 Abl inh 4, NadD block -11, Rpn11 inh 2, ABHD5-PLIN5 inh 2 and XiGFP reactiv 0.
For Cc1nc2c(C(=O)NCCC(C)C)c[nH]n2c(=O)c1Cl the results were Rin1 Abl inh 1, NadD block 17, Rpn11 inh -3, ABHD5-PLIN5 inh -2 and XiGFP reactiv 0.
Screening CCOP(=O)(c1ccccc1)c1nc(-c2ccc(F)cc2)oc1N1CCCCC1 (stereo not drawn) returned Rin1 Abl inh -1, NadD block 4, Rpn11 inh 126*, ABHD5-PLIN5 inh -6, Rpn11 inh conf -6, MMP-2 counter -20 and Thrombin FP -16.
For CC(=O)OCC1OC(n2c(-c3ccc(Cl)cc3)ccc(C#N)c2=S)C(OC(C)=O)C(OC(C)=O)C1OC(C)=O (stereo not drawn) the results were Rin1 Abl inh 2, NadD block 4, Rpn11 inh 44*, ABHD5-PLIN5 inh -11, XiGFP reactiv 0, Rpn11 inh conf 17, MMP-2 counter -38 and Thrombin FP 8.
For Nc1ccccc1Nc1cc(-c2ccccc2)[nH]n1 the results were Rin1 Abl inh 2, NadD block 2, Rpn11 inh 43*, ABHD5-PLIN5 inh 8, XiGFP reactiv inconclusive, Rpn11 inh conf 0, MMP-2 counter 10 and Thrombin FP 7.
Screening CCOC(=O)c1c(NC(=O)C2=C(C)NC(=S)NC2c2ccc(F)cc2F)sc(C)c1C (stereo not drawn) returned Rin1 Abl inh 4, NadD block 19, Rpn11 inh 38*, ABHD5-PLIN5 inh -17, XiGFP reactiv 0, Rpn11 inh conf -14, MMP-2 counter 11 and Thrombin FP -20.
For CC=Cc1ccc2n(c1=O)C[C@@H]1[C@@H](CO)[C@H](C(=O)Nc3ccc(-c4ccccc4)cc3)[C@H]2N1C(C)=O (mixture of isomers) the results were XiGFP reactiv 0.
For Cn1c(-c2c(N)n(CCc3ccccc3)c3nc4ccccc4nc23)nc2ccccc21 the results were Rin1 Abl inh -4, NadD block 10, Rpn11 inh 46*, ABHD5-PLIN5 inh 6, Rpn11 inh conf 38, MMP-2 counter -2 and Thrombin FP 29.
CCCCCCc1cc2cc(S(=O)(=O)c3ccc(C)cc3)c(=O)oc2cc1O was read as Rin1 Abl inh 0, NadD block 11, Rpn11 inh 7, ABHD5-PLIN5 inh -11 and XiGFP reactiv 0.
Screening Cc1ccc(/C=C/C(=O)Nc2ccc(N(C)C)cc2)o1 returned Rin1 Abl inh -5, NadD block 5, Rpn11 inh 6, ABHD5-PLIN5 inh 1 and XiGFP reactiv 0.
`COc1ccc(C2CC(c3cccs3)=NN2S(=O)(=O)c2ccc(C)cc2)cc1` (stereo not drawn) gave Rin1 Abl inh -1, NadD block -2, Rpn11 inh 8 and ABHD5-PLIN5 inh -6.
`CC(=O)N1CC2(C1)[C@H](c1ccc(-c3ccc(C#N)cc3)cc1)[C@@H](CO)N2CCC(F)(F)F` gave XiGFP reactiv 0.
`Cc1cc2c(=Cc3ccc(N(C)C)cc3)c3ccccc3n2[n+]1C` gave Rin1 Abl inh -26, NadD block -2, Rpn11 inh 177*, ABHD5-PLIN5 inh 13, XiGFP reactiv 0, Rpn11 inh conf 135*, MMP-2 counter -11 and Thrombin FP 145*.
For C[C@@H]1CN([C@@H](C)CO)C(=O)c2cc(C#CCN(C)C)cnc2O[C@H]1CN(C)Cc1ccc(-c2ccccc2)cc1 the results were XiGFP reactiv 0.
Screening Cc1ccc(/C=N/Nc2ccc(C(=O)O)cc2)o1 returned Rin1 Abl inh 5, NadD block 0, Rpn11 inh -7, ABHD5-PLIN5 inh 10 and XiGFP reactiv 0.
Cc1cc(N/N=C/c2ccc([N+](=O)[O-])o2)nc2ccccc12 was read as Rin1 Abl inh -10, NadD block 14, Rpn11 inh 51*, ABHD5-PLIN5 inh 5, XiGFP reactiv 43*, Rpn11 inh conf 25, MMP-2 counter -12 and Thrombin FP 10.
Screening COc1cc(/C=C/C(=O)O)ccc1OS(=O)(=O)c1ccc(C)cc1 returned Rin1 Abl inh 0, NadD block -20, Rpn11 inh -3, ABHD5-PLIN5 inh -3 and XiGFP reactiv 0.
`O=C(C[n+]1ccc(C(=O)N/N=C/c2ccc(O)cc2)cc1)c1ccccc1` gave Rin1 Abl inh -5, NadD block 1, Rpn11 inh 104*, ABHD5-PLIN5 inh -3, Rpn11 inh conf 0, MMP-2 counter 13 and Thrombin FP -14.
COC(=O)C(Sc1ccc(Cl)cc1)C1SC(=S)N(Cc2ccccc2)C1=O (stereo not drawn) was read as Rin1 Abl inh 0, NadD block 4, Rpn11 inh 56*, ABHD5-PLIN5 inh 22, XiGFP reactiv 0, Rpn11 inh conf -13, MMP-2 counter -5 and Thrombin FP -5.
COc1ccc(N2CCc3c(C)nc4c(OC)cc(OC)cc4c32)cc1 was read as Rin1 Abl inh -15, NadD block -7, Rpn11 inh -7, ABHD5-PLIN5 inh 9 and XiGFP reactiv 0.
Cc1ccc(/C=C2\SC(=S)N(CCC(=O)NNC(=O)c3ccc(O)cc3)C2=O)cc1 was read as Rin1 Abl inh 0, NadD block 45*, Rpn11 inh 18, ABHD5-PLIN5 inh -4 and XiGFP reactiv 0.
For CN1CCN(S(=O)(=O)c2cccc(C(=O)Nc3sc4c(c3C(N)=O)CCCC4)c2)CC1 the results were Rin1 Abl inh -3, NadD block -3, Rpn11 inh 90*, ABHD5-PLIN5 inh 5, Rpn11 inh conf 6, MMP-2 counter 25 and Thrombin FP -3.
Screening CCN(CC)c1ccc2cc(-c3nnc(-c4ccccc4)o3)c(=O)oc2c1 returned Rin1 Abl inh -9, NadD block 17, Rpn11 inh 1 and ABHD5-PLIN5 inh 1.
COc1cc(/C=C2\C(=N)N3N=C(S(C)(=O)=O)SC3=NC2=O)ccc1OC(=O)c1ccco1 was read as Rin1 Abl inh 0, NadD block 11, Rpn11 inh 44*, ABHD5-PLIN5 inh -7, XiGFP reactiv 0, Rpn11 inh conf 5, MMP-2 counter -20 and Thrombin FP 7.
